SUMO1 PPI mod – alters human SUMO1 binding to SIM partners; SUMO1 binding to a labelled peptide, TR-FRET, 1 h; AID 602429; 360,000 compounds, 0.33% hits; inhibition, % at 20 µM; P63165; in the data active = inhibition above about 37%
Target sequence (P63165 whole entry, looked up): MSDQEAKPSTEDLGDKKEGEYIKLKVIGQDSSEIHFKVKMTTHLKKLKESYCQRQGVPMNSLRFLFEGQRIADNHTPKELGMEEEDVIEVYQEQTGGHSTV
LMPTP block – LMPTP (human) inhibition; P24666; recombinant LMPTP-A, OMFP fluorogenic substrate, fluorescence intensity; inhibition, % at 20 µM; 360,000 compounds, 0.22% hits; AID 651560;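 active = compounds that cut the enzyme signal by at least half of the control window in the single-dose screen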;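 also: plate controls were DMSO wells with enzyme plus substrate for no effect and substrate without enzyme for full effect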
Target sequence (P24666 whole entry, looked up): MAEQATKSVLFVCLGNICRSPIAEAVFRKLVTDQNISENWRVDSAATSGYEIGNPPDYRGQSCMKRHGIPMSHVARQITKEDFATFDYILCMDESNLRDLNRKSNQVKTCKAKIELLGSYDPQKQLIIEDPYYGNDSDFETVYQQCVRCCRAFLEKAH
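Assay system: LMPTP-A enzyme. Input: 0.625 nM LMPTP-A final. Probe or stimulus: 400 µM OMFP. Compound dosing: single 20 µM dose. Schedule: 50 min dark incubation at room temperature. Detection: fluorescence intensity of OMFP turnover product. Read-out: percent inhibition versus substrate-only and uninhibited controls. Benchmarks: no-enzyme low control, uninhibited high control.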
STEP block – inhibitors of human striatal-enriched phosphatase STEP. P54829. 360,000 compounds, 0.25% hits. inhibition, % at 20 µM. recombinant STEP, OMFP fluorogenic substrate, fluorescence;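 active = inhibition at 20 µM, scaled per plate between control wells, above about 37%, limit read from the data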;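 also: 0% = DMSO with enzyme and substrate and 100% = substrate only without enzyme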
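Material: STEP (striatal-enriched tyrosine phosphatase) enzyme, cell-free; Compound dosing: 20 µM single dose in 1% DMSO; Technique: fluorescence read at 480 nm ex / 540 nm em; Times: reaction 20 min, ambient temperature; Medium: 50 mM Bis-Tris pH 6.0 with 2.5 mM DTT and 0.005% Tween 20; Also added: OMFP at 25 µM.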
Scp-1 inhibitor – blocks human Scp-1 phosphatase activity; inhibition, % at 20 µM; AID 493091; 340,000 compounds, 0.88% hits; Q9GZU7; Recombinant Scp1, phosphopeptide, malachite green phosphate absorbance;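 active = inhibition above about 50% at 20 µM, limit read from the data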;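 also: plate controls were DMSO wells with enzyme for no effect and wells lacking enzyme for full effect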
Target sequence (Q9GZU7 76-261 limits assumed): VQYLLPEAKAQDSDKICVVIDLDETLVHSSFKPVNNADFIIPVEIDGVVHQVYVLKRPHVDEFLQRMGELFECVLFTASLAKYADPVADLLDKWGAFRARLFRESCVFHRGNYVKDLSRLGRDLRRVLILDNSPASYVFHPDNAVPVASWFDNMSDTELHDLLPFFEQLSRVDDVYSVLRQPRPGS
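System: SCP-1 catalytic domain; Reagent: Phospho 17-mer peptide substrate; Doses: one concentration, 20 µM, with 1.0% DMSO; Incubation: 45 min room-temperature reaction, 5 min colour, 30 min stabiliser; Signal: Phosphate-binding colour reagent, absorbance read at 630 nm.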
FAS-TE inh – blocks the thioesterase domain of human fatty acid synthase. recombinant FAS-TE, OMFH fluorogenic substrate, fluorescence endpoint. P49327. inhibition, % at 15 µM. 360,000 compounds, 0.67% hits;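 active = compounds whose normalised, plate-corrected inhibition of enzyme fluorescence in the single-dose primary screen is 50% or more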;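 also: 0% = DMSO with enzyme and 100% = substrate without enzyme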
* = called active by the depositor; nt = not tested or not shown. An excerpt weighted towards active compounds, which were near 1.9% of everything screened.

SMILES	SUMO1 PPI mod	LMPTP block	STEP block	Scp-1 inhibitor	FAS-TE inh
COc1ccc(C2=NN(C(=O)CSc3ncccn3)C(c3ccc(OC)cc3)C2)cc1 (configuration not stated)	-9.1	1.6	-2.7	-8.2	18.5
Cc1ccc(S(=O)(=O)N2[C@H](CC(=O)c3ccc(F)cc3)OC[C@@H]2C)cc1	3.4	0.0	nt	nt	nt
COc1ccc(NC(=O)N(C)C[C@H]2Oc3c(NC(=O)Nc4ccc(C(F)(F)F)cc4)cccc3C(=O)N([C@H](C)CO)C[C@@H]2C)cc1	-6.3	3.4	-1.1	-7.1	61.7*
COc1ccc(-n2cccc2/C=C2\C(=N)N3N=C(c4ccco4)SC3=NC2=O)cc1	103.0*	50.6*	86.8*	81.5*	17.2
CCCCN(C)C(=O)c1ccc(Nc2nc(C(N)Cc3ccc(C(F)(F)F)cc3)cs2)nc1 (configuration not stated)	-62.5	1.5	10.5	nt	-2.7
O=C(O)/C=C/c1ccc([N+](=O)[O-])o1	-1.3	11.0	30.7	57.6*	-6.3
O=c1c2c3c(sc2n(CCN2CCCC2)c(=O)n1Cc1ccco1)CCCCC3	4.5	2.0	4.1	13.3	4.5
O=C1CCCC2=C1C1(CCCC1)N=C(Nc1nc3cc(-c4ccccc4)ccc3o1)N2	0.9	4.3	0.4	nt	40.6
COc1ccc(NC(=O)CSc2nc(O)cc(=O)[nH]2)c(OC)c1	14.9	-0.5	-3.3	-10.7	-2.0
Cc1cc(N)n(-c2ccc(C)c(C)c2)n1	-1.5	-0.8	-1.5	-8.0	-9.2
O=C(CSc1nc2ccccc2c(=O)[nH]1)c1ccc(O)c(O)c1	21.6	18.2	1.5	55.1*	-5.0
O=C(O)CCCN1C(=O)/C(=C/C=C/c2ccco2)SC1=S	103.2*	35.0	54.3*	96.7*	1.8
CC(C)N(C(C)C)S(=O)(=O)c1ccc(N2CCc3ccccc3C2)nc1	-2.1	1.0	-0.4	-9.8	46.2
O=C(O)c1csc(N/N=C/c2ccc(Br)cc2)n1	4.9	58.5*	-1.3	-1.4	2.6
Cc1ccc(S(=O)(=O)N(C)C[C@@H]2OCc3cnnn3CCCC(=O)N([C@@H](C)CO)C[C@H]2C)cc1	4.4	-0.3	-1.5	nt	-5.1
O=S(=O)(O)c1cc(O)c2c(O)c(N=Nc3cc(Cl)ccc3O)c(S(=O)(=O)O)cc2c1	84.2*	102.1*	100.8*	83.3*	4.9
O=C(OCc1cc(=O)n2ccsc2n1)c1ccccc1NCCO	10.6	4.2	4.6	58.8*	-5.1
COC(=O)c1ccc(C(=O)N2CCCC(C)(C(=O)NS(=O)(=O)C3CC3)C2)cc1 (configuration not stated)	-2.2	-1.9	-1.4	nt	-5.4
O=Nc1c2cc(-c3ccccc3)[nH]nc-2c2ccccc12	13.3	4.9	7.2	62.5*	-147.6
C=CCN(C(=O)CCC(=O)Nc1cc(C)on1)C(C(=O)NC1CCCC1)c1ccc(OC)cc1OC (configuration not stated)	23.9	-0.4	0.1	1.8	-5.2
O=C(Cc1cccs1)Nc1ccc(-c2nnn(CC(=O)N3CCOCC3)n2)cc1	nt	nt	nt	78.9*	nt
O=C(NCc1ccccc1)c1ccc2nc(-c3ccco3)c(-c3ccco3)nc2c1	41.3*	75.0*	8.7	84.2*	8.8
COc1ccc(-n2nnnc2C2(C)CCC(=O)N2Cc2ccccc2)cc1 (configuration not stated)	-3.2	-0.6	nt	nt	nt
CC(=O)c1cnc2ncnn2c1C	-2.4	-0.1	0.1	-0.2	-10.8
CCOC(=O)C1=C(C)N=c2s/c(=C/c3ccc(OCC(=O)O)cc3)c(=O)n2C1c1ccc(SC)cc1 (configuration not stated)	27.2	48.4	85.1*	nt	5.0
O=C(O)CC(C(=O)O)N1C(=O)/C(=C/C=C/c2ccco2)SC1=S (configuration not stated)	112.3*	65.6*	89.1*	87.6*	-6.9
CCCN(C(=O)c1cc(-c2ccco2)nc2ccccc12)c1c(N)n(Cc2ccccc2)c(=O)[nH]c1=O	0.2	13.3	5.8	74.4*	-0.2
COc1ccc(/C=C2\N=C(c3ccc(C)cc3)OC2=O)cc1	0.4	-0.7	-2.4	-6.0	12.1
COc1cc(/C=C2\SC(=O)N(c3ccc(Cl)cc3)C2=O)cc([N+](=O)[O-])c1O	105.5*	84.2*	97.0*	54.9*	25.2

Assay outcomes from PubChem BioAssay.
